Experimental data from PMC5489371 (Leukemia & lymphoma, 2017).

Legend:
[1] = test system: patients treated with single agent panobinostat; details: cited from earlier work
[2] = test system: patients with relapsed MM; test: Response assessment, multiple myeloma patients; format: in vivo, human
Summary of the method: (§1)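 Open-label, single-centre, first-in-human 3+3 dose-escalation trial. Adults with relapsed or refractory CLL, Hodgkin or non-Hodgkin lymphoma (WHO 2008) or MM (IMWG criteria) had to have had at least one prior therapy; MM patients had prior immunomodulatory agent and proteasome inhibitor. Test compound was given orally Mon/Wed/Fri for three weeks of each 28-day cycle at 20, 40, 50 or 70 mg, until unacceptable toxicity or progression.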

[3] = test system: patients with relapsed lymphoma; test: Response assessment, lymphoma patients; format: in vivo, human
Summary of the method: as §1

[4] = Pharmacokinetic analysis of AR-42 in patient plasma; format: in vivo, human
[5] = test system: soluble CD44 (sCD44); test: ELISA for soluble CD44 in serum of MM patients; format: in vivo, human
Summary of the method: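 Serum from relapsed multiple myeloma patients was collected at baseline before dosing and on cycle 1 day 15. Soluble human CD44 was measured by ELISA following the kit manufacturer's protocol. Patients took the oral HDAC inhibitor Monday, Wednesday and Friday for three weeks, then one week off, in 28-day cycles.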

[6] = test system: MM cell lines (U266, H929, RPMI 8226, ARH-77, and IM-9); details: MM cell lines and primary MM cells; cited from earlier work
[7] = test system: patients with relapsed hematologic malignancies; test: Response assessment, all 27 patients; format: in vivo, human; details: 95% CI: 53.7 – 88.8
Summary of the method: as §1

[8] = QTc measurement; format: in vivo, human
[9] = test system: patients with relapsed hematologic malignancies; test: Phase 1 dose escalation trial of single-agent AR-42: safety and tolerability; format: in vivo, human
[10] = between the 20 and 40 mg dose levels
[11] = between the 40 and 50 mg dose levels

Cc1[nH]c2ccccc2c1CCNCc1ccc(/C=C/C(=O)NO)cc1 [panobinostat]
patients with fatigue [1]: 47.4%

AR-42
Cycles of Treatment ([2]; MM patient ID 1, 20 mg (1a)): 1 cycles
Cycles of Treatment ([2]; MM patient ID 4, 40 mg (2a)): 3 cycles
Cycles of Treatment ([2]; MM patient ID 5, 40 mg (2a)): 18 cycles
Cycles of Treatment ([2]; MM patient ID 6, 40 mg (2a)): 3 cycles
Cycles of Treatment ([2]; MM patient ID 7, 40 mg (1b)): 3 cycles
Cycles of Treatment ([2]; MM patient ID 8, 40 mg (1b)): 1 cycles
Cycles of Treatment ([2]; MM patient ID 10, 50 mg (2b)): 1 cycles
Cycles of Treatment ([2]; MM patient ID 11, 50 mg (2b)): 1 cycles
Cycles of Treatment ([2]; MM patient ID 12, 50 mg (2b)): 1 cycles
Cycles of Treatment ([2]; MM patient ID 13, 50 mg (2b)): 3 cycles
Cycles of Treatment ([2]; MM patient ID 17, 70 mg (3b)): 5 cycles
Cycles of Treatment ([2]; MM patient ID 20, 40 mg (4b)): 2 cycles
Cycles of Treatment ([2]; MM patient ID 21, 40 mg (4b)): 1 cycles
Cycles of Treatment ([2]; MM patient ID 22, 40 mg (4b)): 2 cycles
Cycles of Treatment ([2]; MM patient ID 25, 40 mg (4b)): 2 cycles
Cycles of Treatment ([2]; MM patient ID 26, 40 mg (4b)): 1 cycles
Cycles of Treatment ([2]; MM patient ID 27, 40 mg (4b)): 3 cycles
duration of disease control, one patient with MM ([2]; human, in vivo): 19 months
MM patients who progressed during the first cycle ([2]; of 17 MM patients): four
duration of disease control, one patient with mantle cell lymphoma ([3]; ongoing): 27 months
best response in patients with relapsed lymphoma ([3]; ten patients): stable disease
peak concentration (geometric mean, %CV) ([4]; 20 mg oral, day 19, plasma): 0.335 (65.6) μM
peak concentration (geometric mean, %CV) ([4]; 20 mg oral, day one, plasma): 0.383 (56.2) μM
peak concentration (geometric mean, %CV) ([4]; 40 mg oral, day 19, plasma): 0.830 (27.9) μM
peak concentration (geometric mean, %CV) ([4]; 40 mg oral, day one, plasma): 0.794 (23.8) μM
peak concentration (geometric mean, %CV) ([4]; 50 mg oral, day one, plasma): 1.60 (37.5) μM
fold increase in mean day one AUC0-∞ [4, 10]: 1.9 fold
fold increase in mean day one Cmax [4, 10]: 2.1 fold
fold increase in mean day one AUC0-∞ [4, 11]: 1.7 fold
fold increase in mean day one Cmax [4, 11]: 2.0 fold
reduction of sCD44, mean difference ([5]; 10 MM patients, 95% CI: 3.19–32.72, paired t-test, p=0.0022): 17.95
MM patients with decreased sCD44 levels ([5]; baseline vs cycle 1 day 15): nine
MM patients in whom CD44 decreased more than 20% by day 15 ([5]; cycle 1 day 15): four
potency in comparison to vorinostat [6]: four- to seven-fold more potent
patients with stable disease for between 1 and 3 cycles [7]: 20 of 27
QTc prolongation, highest grade ([8]; all 27 patients, not associated with cardiac events or dose reductions): ≤ 1 grade
mean maximum QTc change ([8]; all patients, range 10 – 60, standard deviation 14.5): 27.4
dose-limiting toxicities (DLTs) ([9]; in vivo): no DLTs were evident
grade 3 or 4 fatigue ([9]; in vivo): no patient suffered grade 3 or 4 fatigue
patients requiring hospitalization ([9]; in vivo): seven
patients requiring temporary holds of study treatment ([9]; in vivo): seven
patients with SAEs possibly, probably, or likely related to AR-42 ([9]; in vivo): five
patients with neutropenia (grade 1 – 3) ([9]; in vivo): 11 patients
patients with neutropenia (grade 1 – 4) ([9]; in vivo): 12 patients
maximum tolerated dose (MTD) ([9]; oral, three times weekly (M-W-F) for three weeks of a 28-day cycle): 40 mg
